Here are results for 9 compounds from ChEMBL document CHEMBL2417469, “Synthesis of novel analogs of 2-pyrazoline obtained from [(7-chloroquinolin-4-yl)amino]chalcones and hydrazine as potential antitumor and antimalarial agents” (Eur J Med Chem, 2013).

In general, inhibition refers to the share of the control response that was lost under treatment. Lower therefore signals a response near the control. Usually IC50 stands for the concentration needed to halve the response being measured.

In brackets after ≈: the same amount, converted by molar mass. Some results are limits rather than exact numbers.

The subject of series [1] is Plasmodium falciparum. Kind of series: Antimalarial activity against Plasmodium falciparum NF54 infected in human serum at 20 ug/ml after 48 hrs by fluorometric method. It is filed as functional. Put shortly: (§1)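 Asynchronous P. falciparum NF54 at 1.5–2% parasitemia, 5% hematocrit in RPMI with 10% human serum, exposed 48 h at 37 °C under 90% N2/5% CO2/5% O2 at the stated concentration; parasite DNA stained with ethidium bromide after proteinase K lysis; viability % = (Flu treated − medium)/(Flu untreated − medium) ×100; triplicate.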

The nature of series [2]: Toxicity in RBC (unknown origin) assessed as hemolysis after 48 hrs at 20 to 80 ug/ml by spectrophotometry. It is filed as cell-based, Erythrocyte. The settings on record: red blood cells (RBC); read-out: Activity. Put shortly: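 Red blood cells at 5% hematocrit in RPMI 1640 exposed to 20, 40 and 80 µg/mL for 48 h at 37 °C; free hemoglobin read spectrophotometrically at 542 nm.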

The test system of series [3] is Plasmodium falciparum. Kind of series: Antimalarial activity against Plasmodium falciparum NF54 infected in human serum after 48 hrs by fluorometric method. It counts as functional, organism-based. The essentials: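 Asynchronous P. falciparum NF54 cultures at 1.5–2% parasitemia, 5% hematocrit in RPMI with 10% human serum; equal volumes of parasite suspension and compound dilutions (from 100 µg/mL stock) incubated 48 h, 37 °C, 90% N2/5% CO2/5% O2. DNA extracted with proteinase K lysis, stained with ethidium bromide; fluorescence-based viability vs compound-free control. IC50 by Probit; triplicate.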

In series [4] the test system is Plasmodium falciparum. Kind of series: Antimalarial activity against Plasmodium falciparum NF54 infected in human serum at 22.2 ug/ml after 48 hrs by fluorometric method. It counts as functional. Put shortly:
as §1

As to `Cc1ccc(C2CC(c3cccc(Nc4ccnc5cc(Cl)ccc45)c3)=NN2C=O)cc1` (stereo unspecified), in series [1], the inhibition at 20 µg/mL stood at 0%.

In the case of `CC(=O)N1N=C(c2ccc(Nc3ccnc4cc(Cl)ccc34)cc2)CC1c1ccccc1` (stereo unspecified), the inhibition at 20 µg/mL in series [1] stood at 33%. In series [2], the hemolysis at 48 h stood at 2.8%. Further, the IC50 in series [3] turned out to be 38 µg/mL (≈ 86.2 µM).

On to `COc1ccc(C2CC(c3ccc(Nc4ccnc5cc(Cl)ccc45)cc3)=NN2C(C)=O)cc1` (stereo unspecified), for which testing at 20 µg/mL in series [1] gave an inhibition of 38.3%. Besides, in series [2], the hemolysis at 48 h came out at 3.1%. Further, the IC50 in series [3] was more than 100 µg/mL.

Turning to `COc1cc(C2CC(c3ccc(Nc4ccnc5cc(Cl)ccc45)cc3)=NN2C(C)=O)cc(OC)c1OC` (stereo unspecified), the inhibition at 20 µg/mL in series [1] is 0%.

In series [1], `CC(=O)N1N=C(c2ccc(Nc3ccnc4cc(Cl)ccc34)cc2)CC1c1ccc(C)cc1` (stereo unspecified) gave an inhibition at 20 µg/mL of 10.6%.

Take `O=CN1N=C(c2ccc(Nc3ccnc4cc(Cl)ccc34)cc2)CC1c1ccc(Br)cc1` (stereo unspecified): the inhibition at 20 µg/mL in series [1] is 50.8%. The hemolysis at 48 h in series [2] turned out to be 3.2%. In series [3], this compound registered a 50% inhibitory concentration (IC50) of 14.1 µg/mL (≈ 27.9 µM).

For `O=CN1N=C(c2cccc(Nc3ccnc4cc(Cl)ccc34)c2)CC1c1ccc(Br)cc1` (stereo unspecified), the inhibition at 20 µg/mL in series [1] is 12.5%.

Regarding `CC(=O)N1N=C(c2ccc(Nc3ccnc4cc(Cl)ccc34)cc2)CC1c1ccc(Br)cc1` (stereo unspecified), in series [1], 20 µg/mL produced 6.8% inhibition.

In turn, `CCN(CC)CCCC(C)Nc1ccnc2cc(Cl)ccc12` (stereo unspecified) [CHLOROQUINE PHOSPHATE] registered an inhibition at 22.2 µg/mL in series [4] of 68.4%. In addition, the hemolysis at 48 h in series [2] turned out to be 17.2%.
